According to ChEMBL document CHEMBL1165861, “Synthesis and biological evaluation of some pyrazolylpyrazolines as anti-inflammatory-antimicrobial agents” (2010):
Converted amounts (≈) assume the structure as drawn.

Tests used:
Bacillus subtilis [1] = assay: Antimicrobial activity against Bacillus subtilis MTCC 121 at 4 mg/ml after 24 hrs by agar diffusion method; format: functional; conditions: MTCC 121, 24 h, read-out: DIZ
Outline: (§1)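 Agar well diffusion: seeded agar plates swabbed with inoculum and left 15 min for adsorption, then 8 mm wells bored and loaded. Incubation 37 °C for 24 h. Inhibition zone diameter measured in mm with a zone reader. DMSO medium served as negative control and ciprofloxacin as positive control. Triplicates.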

Rattus norvegicus [2] = assay: Antiinflammatory activity in Wistar albino rat assessed as inhibition of carrageenan-induced paw edema at 50 mg/kg, po administered 30 mins before carrageenan challenge measured after 90 mins relative to control; format: functional
Outline: (§2)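 Male Wistar albino rats (200–250 g) in groups of six, food withdrawn 12 h before and during the test. Compounds were dosed orally at 50 mg/kg; controls received tween 80 (95:5). After 30 min, 0.1 mL of 1% w/v carrageenan in saline was injected subplantar into the left hind paw. Plethysmometer volumes were taken initially and at 30–120 min. AI% is relative to control, mean ± SEM, ANOVA.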

Bacillus subtilis [3] = assay: Antimicrobial activity against Bacillus subtilis MTCC 121 after 24 hrs by broth microdilution assay; format: functional; conditions: MTCC 121, 24 h
Outline: (§3)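 MIC was determined by microplate dilution (microdilution) in Müller–Hinton broth, with ciprofloxacin as the reference drug.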

Rattus norvegicus [4] = assay: Antiinflammatory activity in Wistar albino rat assessed as inhibition of carrageenan-induced paw edema at 50 mg/kg, po administered 30 mins before carrageenan challenge measured after 60 mins relative to control; format: functional; outline: as §2
Staphylococcus aureus [5] = assay: Antimicrobial activity against Staphylococcus aureus MTCC 3160 after 24 hrs by broth microdilution assay; format: functional; conditions: MTCC 3160, 24 h; outline: as §3
Rattus norvegicus [6] = assay: Antiinflammatory activity in Wistar albino rat assessed as inhibition of carrageenan-induced paw edema at 50 mg/kg, po administered 30 mins before carrageenan challenge measured after 120 mins relative to control; format: functional; outline: as §2
Pseudomonas aeruginosa [7] = assay: Antimicrobial activity against Pseudomonas aeruginosa MTCC 741 after 24 hrs by broth microdilution assay; format: functional; conditions: MTCC 741, 24 h; outline: as §3
Pseudomonas aeruginosa [8] = assay: Antimicrobial activity against Pseudomonas aeruginosa MTCC 741 at 4 mg/ml after 24 hrs by agar diffusion method; format: functional; conditions: MTCC 741, 24 h, read-out: DIZ; outline: as §1
Escherichia coli [9] = assay: Antimicrobial activity against Escherichia coli MTCC 51 at 4 mg/ml after 24 hrs by agar diffusion method; format: functional; conditions: MTCC 51, 24 h, read-out: DIZ; outline: as §1
Escherichia coli [10] = assay: Antimicrobial activity against Escherichia coli MTCC 51 after 24 hrs by broth microdilution assay; format: functional; conditions: MTCC 51, 24 h; outline: as §3
Staphylococcus aureus [11] = assay: Antimicrobial activity against Staphylococcus aureus MTCC 3160 at 4 mg/ml after 24 hrs by agar diffusion method; format: functional; conditions: MTCC 3160, 24 h, read-out: DIZ; outline: as §1
Rattus norvegicus [12] = assay: Antiinflammatory activity in Wistar albino rat assessed as inhibition of carrageenan-induced paw edema at 50 mg/kg, po administered 30 mins before carrageenan challenge measured after 30 mins relative to control; format: functional; outline: as §2
Rattus norvegicus [13] = species on record: Rattus norvegicus; assay: animal or person; conditions: Wistar albino, po, read-out: INH
Rattus norvegicus [14] = species on record: Rattus norvegicus; assay: animal or person; conditions: Wistar albino, po, read-out: INH; remark: listed apart in the source
Rattus norvegicus [15] = species on record: Rattus norvegicus; assay: animal or person; conditions: Wistar albino, po, read-out: INH; remark: listed apart in the source
Rattus norvegicus [16] = species on record: Rattus norvegicus; assay: animal or person; conditions: Wistar albino, po, read-out: INH; remark: listed apart in the source

Compound	zone of inhibition at 4000 µg/mL (Bacillus subtilis [1]) [mm]	inhibition in vivo at 50 mg/kg (Rattus norvegicus [2]) [%]	MIC (Bacillus subtilis [3]) [µg/mL]	inhibition in vivo at 50 mg/kg (Rattus norvegicus [4]) [%]	MIC (Staphylococcus aureus [5]) [µg/mL]	inhibition in vivo at 50 mg/kg (Rattus norvegicus [6]) [%]	MIC (Pseudomonas aeruginosa [7]) [µg/mL]	zone of inhibition at 4000 µg/mL (Pseudomonas aeruginosa [8]) [mm]	zone of inhibition at 4000 µg/mL (Escherichia coli [9]) [mm]	MIC (Escherichia coli [10]) [µg/mL]	zone of inhibition at 4000 µg/mL (Staphylococcus aureus [11]) [mm]	inhibition in vivo at 50 mg/kg (Rattus norvegicus [12]) [%]	inhibition in vivo at 4 mg/kg (Rattus norvegicus [13]) [%]	inhibition in vivo at 4 mg/kg (Rattus norvegicus [14]) [%]	inhibition in vivo at 4 mg/kg (Rattus norvegicus [15]) [%]	inhibition in vivo at 4 mg/kg (Rattus norvegicus [16]) [%]
Cc1ccc(C2=NN(c3ccc(S(N)(=O)=O)cc3)C(c3cn(-c4ccccc4)nc3-c3ccccc3)C2)cc1 (stereo unspecified)	17	27	32 (≈ 60 µM)	17	32 (≈ 60 µM)	26	64 (≈ 120 µM)	11.7	11.7	64 (≈ 120 µM)	16.3	5				
NS(=O)(=O)c1ccc(N2N=C(c3ccccc3)CC2c2cn(-c3ccccc3)nc2-c2ccccc2)cc1 (stereo unspecified)	18.7	10	32 (≈ 61.6 µM)	4	32 (≈ 61.6 µM)	1	64 (≈ 123 µM)	10.7	11.7	64 (≈ 123 µM)	17.7	5				
Cc1ccc(-c2nn(-c3ccccc3)cc2C2CC(c3ccccc3)=NN2c2ccc(S(N)(=O)=O)cc2)cc1 (stereo unspecified)	11	22	64 (≈ 120 µM)	14	32 (≈ 60 µM)	16	128 (≈ 240 µM)	9.33	11.7	64 (≈ 120 µM)	16	18				
NS(=O)(=O)c1ccc(N2N=C(c3ccccc3)CC2c2cn(-c3ccccc3)nc2-c2ccc(Br)cc2)cc1 (stereo unspecified)	23.7	38	8 (≈ 13.4 µM)	26	8 (≈ 13.4 µM)	32	32 (≈ 53.5 µM)	17.3	17.3	32 (≈ 53.5 µM)	24	16				
NS(=O)(=O)c1ccc(N2N=C(c3ccc(F)cc3)CC2c2cn(-c3ccccc3)nc2-c2ccccc2)cc1 (stereo unspecified)	23.3	23	8 (≈ 14.9 µM)	25	8 (≈ 14.9 µM)	15	32 (≈ 59.5 µM)	17.7	21.7	16 (≈ 29.8 µM)	23.7	22				
O=C(O)c1cn(C2CC2)c2cc(N3CCNCC3)c(F)cc2c1=O [CIPROFLOXACIN]	29.2		2 (≈ 6.04 µM)		2 (≈ 6.04 µM)		4 (≈ 12.1 µM)	28	28.6		32.6					
CS(=O)(=O)Nc1ccc([N+](=O)[O-])cc1Oc1ccccc1 [NIMESULIDE]													37	45	43	36
